Measured values from ChEMBL document CHEMBL1782040, “Exceptionally fast uptake and metabolism of cyanidin 3-glucoside by rat kidneys and liver” (J Nat Prod, 2011).

Experiments:
[1] = Drug uptake in Wistar rat plasma at 0.67 umol, iv after 0.25 mins by mass spectrometry analysis; format: ADME, organism-based
Method in brief: (§1)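 Fasted, anaesthetized rats received the anthocyanin in saline as a 0.67 μmol iliac-vein bolus (76 μM in plasma). They were sacrificed at 15 s, 1, 5 or 15 min, and plasma, kidneys, liver, urine and bile were collected. Anthocyanins were methanol-extracted, SPE-cleaned and quantified by MS (tandem MS for trace metabolites), then corrected for recovery measured on spiked blood, homogenates and urine. Amounts assume 8.8 mL plasma, 2.4 g kidney and 7.0 g liver, with urine and bile volumes measured.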

[2] = Drug uptake in Wistar rat plasma at 0.67 umol, iv after 1 min by mass spectrometry analysis; format: ADME, organism-based; method in brief: as §1
[3] = Drug uptake in Wistar rat plasma at 0.67 umol, iv after 5 mins by mass spectrometry analysis; format: ADME, organism-based; method in brief: as §1
[4] = Drug uptake in Wistar rat plasma at 0.67 umol, iv after 15 mins by mass spectrometry analysis; format: ADME, organism-based; method in brief: as §1
Kidney [5] = assay: Drug uptake in Wistar rat kidney assessed by assuming kidney mass was 2.4 gram at 0.67 umol, iv after 0.25 mins by mass spectrometry analysis; format: ADME, organism-based; details: in vivo, 15 s
Method in brief: (§2)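 Cyanidin 3-glucoside in saline was given as one iliac-vein injection (0.67 μmol) to fasting, anaesthetized rats, which were killed at 15 s, 1, 5 or 15 min. Kidneys were homogenized, extracted in methanol, cleaned up by SPE and analysed by LC-MS/MS.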

[6] = Drug uptake in Wistar rat kidney at 0.67 umol, iv after 0.25 mins by mass spectrometry analysis; format: ADME, organism-based; details: read-out: Drug uptake; method in brief: as §2
Kidney [7] = assay: Drug uptake in Wistar rat kidney assessed by assuming kidney mass was 2.4 gram at 0.67 umol, iv after 1 min by mass spectrometry analysis; format: ADME, organism-based; details: in vivo; method in brief: as §2
[8] = Drug uptake in Wistar rat kidney at 0.67 umol, iv after 1 min by mass spectrometry analysis; format: ADME, organism-based; details: read-out: Drug uptake; method in brief: as §2
Kidney [9] = assay: Drug uptake in Wistar rat kidney assessed by assuming kidney mass was 2.4 gram at 0.67 umol, iv after 5 mins by mass spectrometry analysis; format: ADME, organism-based; details: in vivo; method in brief: as §2
[10] = Drug uptake in Wistar rat kidney at 0.67 umol, iv after 5 mins by mass spectrometry analysis; format: ADME, organism-based; details: read-out: Drug uptake; method in brief: as §2
Kidney [11] = assay: Drug uptake in Wistar rat kidney assessed by assuming kidney mass was 2.4 gram at 0.67 umol, iv after 15 mins by mass spectrometry analysis; format: ADME, organism-based; details: in vivo, 0.25 h; method in brief: as §2
[12] = Drug uptake in Wistar rat kidney at 0.67 umol, iv after 15 mins by mass spectrometry analysis; format: ADME, organism-based; details: read-out: Drug uptake; method in brief: as §2
Liver [13] = assay: Drug uptake in Wistar rat liver assessed by assuming liver mass was 7 grams at 0.67 umol, iv after 0.25 mins by mass spectrometry analysis; format: ADME, organism-based; details: in vivo, 15 s
Method in brief: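 Fasting, anaesthetized rats received cyanidin 3-glucoside in saline into the iliac vein (0.67 μmol) and were killed at 15 s, 1, 5 or 15 min. Liver homogenates were methanol-extracted, cleaned up by SPE and quantified by LC-MS/MS.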

[14] = Drug uptake in Wistar rat liver at 0.67 umol, iv after 0.25 mins by mass spectrometry analysis; format: ADME, organism-based; details: read-out: Drug uptake; method in brief: as §1
Liver [15] = assay: Drug uptake in Wistar rat liver assessed by assuming liver mass was 7 grams at 0.67 umol, iv after 1 min by mass spectrometry analysis; format: ADME, organism-based; details: in vivo; method in brief: as §1
[16] = Drug uptake in Wistar rat liver at 0.67 umol, iv after 1 min by mass spectrometry analysis; format: ADME, organism-based; details: read-out: Drug uptake; method in brief: as §1
Liver [17] = assay: Drug uptake in Wistar rat liver assessed by assuming liver mass was 7 grams at 0.67 umol, iv after 5 mins by mass spectrometry analysis; format: ADME, organism-based; details: in vivo; method in brief: as §1
[18] = Drug uptake in Wistar rat liver at 0.67 umol, iv after 5 mins by mass spectrometry analysis; format: ADME, organism-based; details: read-out: Drug uptake; method in brief: as §1
Liver [19] = assay: Drug uptake in Wistar rat liver assessed by assuming liver mass was 7 grams at 0.67 umol, iv after 15 mins by mass spectrometry analysis; format: ADME, organism-based; details: in vivo, 0.25 h; method in brief: as §1
[20] = Drug uptake in Wistar rat liver at 0.67 umol, iv after 15 mins by mass spectrometry analysis; format: ADME, organism-based; details: read-out: Drug uptake; method in brief: as §1
[21] = Elimination rate constant in Wistar rat plasma at 0.67 umol, iv; format: ADME, cell-free
Method in brief: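 Rats received a 0.67 μmol iliac-vein bolus in saline under anaesthesia. Plasma amounts (nmol) at 15 s, 1, 5 and 15 min were obtained by recovery-corrected MS and fitted to y = y0 + a·e^(−kt). k is the first-order elimination constant, y0 the steady-state amount, and a the extrapolated t0 amount minus y0.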

[22] = Drug uptake in Wistar rat urine assessed by assuming plasma volume was 8.8 mL at 0.67 umol, iv after 15 mins by mass spectrometry analysis; format: ADME, organism-based; details: in vivo, 0.25 h; method in brief: as §1
[23] = Drug uptake in Wistar rat urine at 0.67 umol, iv after 15 mins by mass spectrometry analysis; format: ADME, organism-based; details: read-out: Drug uptake; method in brief: as §1
[24] = Drug uptake in Wistar rat bile assessed by assuming plasma volume was 8.8 mL at 0.67 umol, iv after 15 mins by mass spectrometry analysis; format: ADME, organism-based; details: in vivo, 0.25 h
[25] = Drug uptake in Wistar rat bile at 0.67 umol, iv after 15 mins by mass spectrometry analysis; format: ADME, organism-based; details: read-out: Drug uptake
Method in brief: (§3)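 Cyanidin 3-glucoside in saline was injected into the iliac vein of fasting, anaesthetized rats (0.67 μmol; 76 μM in plasma). Urine and bile were collected to 15 min, and their volumes were measured. Anthocyanin levels were measured by LC-MS and corrected for recovery from spiked standards. Amounts are given per collected volume (n = 9 urine, n = 4 bile).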

[26] = Drug excretion in Wistar rat urine at 0.67 umol, iv after 15 mins by mass spectrometry analysis; format: ADME, organism-based; details: read-out: Activity; method in brief: as §3
[27] = Drug excretion in Wistar rat bile at 0.67 umol, iv after 15 mins by mass spectrometry analysis; format: ADME, organism-based; details: read-out: Activity; method in brief: as §3
Nucleic Acid [28] = assay: Ratio of drug uptake in urine to kidney in Wistar rat at 0.67 umol, iv after 15 mins by mass spectrometry analysis; format: ADME, organism-based; details: in vivo, 0.25 h
Method in brief: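 Fasting anaesthetized rats got 0.67 μmol anthocyanin in saline into the iliac vein (about 76 μM in plasma) and were killed at 15 min. Urine (volume measured) and kidneys (2.4 g assumed) were extracted in methanol and cleaned by SPE. Analytes were quantified by LC-tandem MS, corrected for recovery from spiked matrices, n = 9 rats.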

Nucleic Acid [29] = assay: Ratio of drug uptake in bile to liver in Wistar rat at 0.67 umol, iv after 15 mins by mass spectrometry analysis; format: ADME, organism-based; details: in vivo, 0.25 h
Plasma [30] = assay: Metabolic stability in Wistar rat assessed as parent compound level in plasma at 0.67 umol, iv after 0.25 mins by mass spectrometry analysis; format: ADME, organism-based; details: in vivo, 15 s; method in brief: as §1
Plasma [31] = assay: Metabolic stability in Wistar rat assessed as parent compound level in plasma at 0.67 umol, iv after 1 min by mass spectrometry analysis; format: ADME, organism-based; details: in vivo; method in brief: as §1
Plasma [32] = assay: Metabolic stability in Wistar rat assessed as parent compound level in plasma at 0.67 umol, iv after 5 mins by mass spectrometry analysis; format: ADME, organism-based; details: in vivo; method in brief: as §1
Plasma [33] = assay: Metabolic stability in Wistar rat assessed as parent compound level in plasma at 0.67 umol, iv after 15 mins by mass spectrometry analysis; format: ADME, organism-based; details: in vivo, 0.25 h; method in brief: as §1
Kidney [34] = assay: Metabolic stability in Wistar rat assessed as parent compound level in kidney at 0.67 umol, iv after 0.25 mins by mass spectrometry analysis; format: ADME, organism-based; details: in vivo, 15 s; method in brief: as §1
Kidney [35] = assay: Metabolic stability in Wistar rat assessed as parent compound level in kidney at 0.67 umol, iv after 1 min by mass spectrometry analysis; format: ADME, organism-based; details: in vivo; method in brief: as §1
Kidney [36] = assay: Metabolic stability in Wistar rat assessed as parent compound level in kidney at 0.67 umol, iv after 5 mins by mass spectrometry analysis; format: ADME, organism-based; details: in vivo; method in brief: as §1
Kidney [37] = assay: Metabolic stability in Wistar rat assessed as parent compound level in kidney at 0.67 umol, iv after 15 mins by mass spectrometry analysis; format: ADME, organism-based; details: in vivo, 0.25 h; method in brief: as §1
Liver [38] = assay: Metabolic stability in Wistar rat assessed as parent compound level in liver at 0.67 umol, iv after 0.25 mins by mass spectrometry analysis; format: ADME, organism-based; details: in vivo, 15 s; method in brief: as §1
Liver [39] = assay: Metabolic stability in Wistar rat assessed as parent compound level in liver at 0.67 umol, iv after 1 min by mass spectrometry analysis; format: ADME, organism-based; details: in vivo; method in brief: as §1
Liver [40] = assay: Metabolic stability in Wistar rat assessed as parent compound level in liver at 0.67 umol, iv after 5 mins by mass spectrometry analysis; format: ADME, organism-based; details: in vivo; method in brief: as §1
Liver [41] = assay: Metabolic stability in Wistar rat assessed as parent compound level in liver at 0.67 umol, iv after 15 mins by mass spectrometry analysis; format: ADME, organism-based; details: in vivo, 0.25 h; method in brief: as §1
[42] = Metabolic stability in Wistar rat assessed as parent compound level in urine at 0.67 umol, iv after 15 mins by mass spectrometry analysis; format: ADME, organism-based; details: in vivo, 0.25 h; method in brief: as §1
[43] = Metabolic stability in Wistar rat assessed as parent compound level in bile at 0.67 umol, iv after 15 mins by mass spectrometry analysis; format: ADME, organism-based; details: in vivo, 0.25 h; method in brief: as §1
Nucleic Acid [44] = assay: Ratio of drug uptake in kidney to liver in Wistar rat assessed as level at 0.67 umol, iv by mass spectrometry analysis; details: in vivo
Nucleic Acid [45] = assay: Ratio of drug uptake in kidney to liver in Wistar rat assessed as cyanidin 3-glucoside level at 0.67 umol, iv after 15 mins by mass spectrometry analysis; details: in vivo, 0.25 h

concentration at 15 s [1]: 18.2 µM | concentration at 1 min [2]: 5.7 µM | concentration at 5 min [3]: 1.6 µM | concentration at 0.25 h [4]: 1.6 µM | Drug uptake (Kidney [5]): 27.1 nmol | concentration at 15 s [6]: 11.3 µM | Drug uptake (Kidney [7]): 29.8 nmol | concentration at 1 min [8]: 12.4 µM | Drug uptake (Kidney [9]): 10.7 nmol | concentration at 5 min [10]: 4.5 µM | Drug uptake (Kidney [11]): 10.6 nmol | concentration at 0.25 h [12]: 4.4 µM | Drug uptake (Liver [13]): 2.5 nmol | concentration at 15 s [14]: 0.4 µM | Drug uptake (Liver [15]): 2.5 nmol | concentration at 1 min [16]: 0.4 µM | Drug uptake (Liver [17]): 0.1 nmol | concentration at 5 min [18]: 0.02 µM | Drug uptake (Liver [19]): 0.4 nmol | concentration at 0.25 h [20]: 0.1 µM | k el [21]: 0.0317 s⁻¹ | Drug uptake [22]: 41.3 nmol | concentration at 0.25 h [23]: 317 µM | Drug uptake [24]: 0.4 nmol | concentration at 0.25 h [25]: 2.3 µM | dose excreted at 0.25 h [26]: 6.2% | dose excreted at 0.25 h [27]: < 0.1% | Ratio (Nucleic Acid [28]): 71.9 | Ratio (Nucleic Acid [29]): 34.2 | Stability (Plasma [30]): 171.2 nmol | Stability (Plasma [31]): 55.8 nmol | Stability (Plasma [32]): 17.2 nmol | Stability (Plasma [33]): 19.7 nmol | Stability (Kidney [34]): 73.1 nmol | Stability (Kidney [35]): 130.8 nmol | Stability (Kidney [36]): 52 nmol | Stability (Kidney [37]): 62.7 nmol | Stability (Liver [38]): 43.6 nmol | Stability (Liver [39]): 84.4 nmol | Stability (Liver [40]): 34.6 nmol | Stability (Liver [41]): 32.3 nmol | Stability [42]: 141 nmol | Stability [43]: 58.9 nmol | Ratio (Nucleic Acid [44]): 12 | Ratio (Nucleic Acid [45]): 37
Compound: OC[C@H]1O[C@@H](Oc2cc3c(O)cc(O)cc3[o+]c2-c2ccc(O)c(O)c2)[C@H](O)[C@@H](O)[C@@H]1O [KUROMANIN]
